Published values from different studies.
Lines come from different studies, so protocols differ.
CDK6 with cyclin D3: Cyclin-dependent kinase 6, with cyclin D3 (CDK6, Homo sapiens, UniProt Q00534)
CDK6 with cyclin D1: Cyclin-dependent kinase 6, with cyclin D1 (CDK6, Homo sapiens, UniProt Q00534)

SMILES	target	observed	action	technique	concentration	measurement	value
CCCOc1ccc(OC)c(F)c1C(=O)c1ccc(C(=O)N[C@@H]2CNC[C@H]2NC(=O)c2ccc3[nH]ncc3c2)cc1	CDK6 with cyclin D3	enzyme activity	inhibitor		10 µM	remaining activity	83%
Cc1cnc(NC2CCOCC2)nc1-n1cnc(C(=O)NC(CN)c2cc(F)cc(Cl)c2)c1 (centres unmarked)	CDK6 with cyclin D3	enzyme activity	inhibitor	radiometric	1 µM	remaining activity	31%
CCN(CC)CCNC(=O)c1c(C)[nH]c(/C=C2\C(=O)Nc3ccc(F)cc32)c1C	CDK6 with cyclin D3	enzyme activity	inhibitor		0.3 µM	inhibition	13%
O=C(Nc1cnn(-c2csc(C(=O)NC3COC3)c2)c1)Nc1ccccc1Cl	CDK6 with cyclin D3	enzyme activity	inhibitor		5 µM	remaining activity	114%
CNC(=O)c1cc(Oc2ccc(NC(=O)Nc3ccc(Cl)c(C(F)(F)F)c3)cc2)ccn1	CDK6 with cyclin D3	enzyme activity	inhibitor		0.3 µM	inhibition	-11%
CC(C)(C)c1nc(-c2cccc(NS(=O)(=O)c3c(F)cccc3F)c2F)c(-c2ccnc(N)n2)s1	CDK6 with cyclin D3	enzyme activity	inhibitor	radiometric	1 µM	remaining activity	74%
Cc1ccc(C(=O)NCc2ccsc2)cc1C#Cc1cn(C(C)C)c2ncnc(N)c12	CDK6 with cyclin D3	enzyme activity	inhibitor		1 µM	activity vs control	101%
CC(C)(O)[C@H]1CC[C@H](Nc2ccc3ncc(-c4cccc(C(F)(F)F)c4)n3n2)CC1	CDK6 with cyclin D1	enzyme activity	inhibitor		1 µM	remaining activity	101%
N#CCCc1ccc2c(c1)-c1[nH]c3ccc([N+](=O)[O-])cc3c1CC(=O)N2	CDK6 with cyclin D1	cell-free assay			0.5 µM	remaining signal	6.79%
O=C(Nc1cnn(-c2csc(C(=O)NC3COC3)c2)c1)Nc1c(F)cccc1Cl	CDK6 with cyclin D3	enzyme activity	inhibitor		5 µM	remaining activity	92.6%
O=C1NC(=O)c2cc(Nc3ccc(F)cc3)c(Nc3ccc(F)cc3)cc21	CDK6 with cyclin D3	cell-free assay			0.5 µM	remaining signal	89.9%
CN1CC(Oc2cnc(C#N)cc2-c2ccn3nc(NC(=O)C4CC4)cc3c2)C1	CDK6 with cyclin D3	enzyme activity	inhibitor		1 µM	inhibition	-8%
CC(C)(C)c1nc2c(s1)c1nc(N)ncc1c1ccc(NS(=O)(=O)c3c(F)cccc3F)c(F)c12	CDK6 with cyclin D1	enzyme activity	inhibitor	radiometric	1 µM	remaining activity	113%
Cc1ccc(Nc2nccc(N(C)c3ccc4c(C)n(C)nc4c3)n2)cc1S(N)(=O)=O	CDK6 with cyclin D3	enzyme activity	inhibitor		10 µM	inhibition	38%
O=C1Nc2ccc(Cl)cc2C1=Cc1cc(Cl)c(O)c(Cl)c1	CDK6 with cyclin D3	cell-free assay			0.5 µM	remaining signal	94.1%
Cn1cnc(Br)c1C1=CN(c2ncnc3[nH]cnc23)CCS1	Cyclin-dependent kinase 6 (CDK6, Homo sapiens, UniProt Q00534)	enzyme activity	inhibitor	radiometric	50 nM	inhibition	22%
CC(C)c1ccc(NC(=O)c2cccs2)c(-c2nc3ccccc3[nH]c2=O)c1	CDK6 with cyclin D3	enzyme activity	inhibitor		1 µM	activity vs control	114%
